From ChEMBL document CHEMBL1123879, “Synthesis and antiarrhythmic activity of novel 3-alkyl-1-[omega-[4-[(alkylsulfonyl)amino]phenyl]-omega- hydroxyalkyl]-1H-imidazolium salts and related compounds” (J Med Chem, 1987)

Assays:
[1] = species: Canis familiaris; assay: Concentration that causes 20% increase in functional refractory period (FRP) was determined on isolated canine ventricular muscle fibers; design: species or system Canis lupus familiaris, Muscle tissue
Procedure, shortened: (§1)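 Canine right ventricular papillary muscle strips superfused with O2/CO2-gassed saline at 36 ± 0.5 °C. Bipolar electrogram recording. Stimulated at 4× diastolic threshold (2 ms pulses), equilibrated 60 min. FRP measured at 1000 ms cycle length by S2 after every tenth S1 at shortening intervals. Cumulative concentrations; one compound per strip, with vehicle controls. Readout is concentration giving a 20% FRP change, or maximal change; log mean with 90% CI when n > 2.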

[2] = species: Canis familiaris; assay: Maximum observed change in ADP95 from control value was determined in isolated canine cardiac uM; format: functional, Canis lupus familiaris
Procedure, shortened: (§2)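 Canine cardiac Purkinje fibres in gassed physiological saline (95% O2–5% CO2, pH 7.35–7.40) at 36 ± 0.5 °C. Paced at 1.0 Hz with 2 ms pulses at twice diastolic threshold. Intracellular microelectrode recording after up to 1 h of stabilisation; 30 min exposure per concentration; one compound per fibre, with vehicle controls. Readout is concentration giving a 20% change in APD95, or maximal APD95 change; log mean with 90% CI when n > 2.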

[3] = species: Canis familiaris; assay: Maximum observed change in FRP from control was determined in isolated canine ventricular muscle fibers at a concentration of 10 uM; format: functional, Canis lupus familiaris, Muscle tissue; procedure, shortened: as §1
[4] = species: Canis familiaris; assay: Concentration that causes 20% increase in ADP95 (action potential duration at 95% repolarization) was determined on isolated canine cardiac Purkinje fibers; format: functional, Canis lupus familiaris, Purkinje fiber; procedure, shortened: as §2
[5] = tested on: Canis familiaris; assay: In vivo antiarrhythmic efficacy in a programmed electrical stimulation (PES) model of mongrel dogs reported as number of animals effective at dose range of 0.3-30 mg/kg.; format: functional, Canis lupus familiaris, Heart
Procedure, shortened: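 Mongrel dogs (8–17 kg) with two-stage LAD occlusion 24 h earlier, anesthetized with thiopental 15 mg/kg and ventilated; open chest. PES induces SVT/VF; two control arrhythmias 30 min apart. Compound given as 10-min iv infusion, PES repeated 20 min later, dose escalated while still inducible; noninducibility counts as effective. HR and BP reported as % change at effective dose, mean ± SEM.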

[6] = tested on: Canis familiaris; assay: In vivo intraduodenal activity in mongrel dogs was assessed by % change in heart rate (10 mg/kg administered intradermally); format: functional, Canis lupus familiaris; settings: in the assay text read “intraduodenally” for “intradermally”
Procedure, shortened: (§3)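 Healthy dogs (8–20 kg) of either sex, pentobarbital 30 mg/kg iv, ventilated, temperature held at 36 ± 0.5 °C. Compound given intraduodenally as suspension in 0.5% tragacanth. HR, BP and FRP measured at 45 min postdose; second dose if FRP/conduction change below 12%. Active dose means FRP change ≥ 12%; HR and BP given as % change, mean ± SEM.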

[7] = species: Canis familiaris; assay: Maximum observed change in FRP from control was determined on isolated canine ventricular muscle fibers at a concentration of 100 uM; format: functional, Canis lupus familiaris, Muscle tissue; procedure, shortened: as §1
[8] = tested on: Canis familiaris; assay: In vivo intraduodenal activity in mongrel dogs was assessed by % change in blood pressure (10 mg/kg administered intradermally); format: functional, Canis lupus familiaris, Artery; settings: in the assay text read “intraduodenally” for “intradermally”; procedure, shortened: as §3
[9] = species: Canis familiaris; assay: Concentration that causes 20% increase in ADP95 (action potential duration at 95% repolarization) was determined on isolated canine cardiac Purkinje fibers (0.01-10 uM concentration range); format: functional, Canis lupus familiaris, Purkinje fiber; procedure, shortened: as §2
[10] = tested on: Canis familiaris; assay: In vivo intraduodenal activity in mongrel dogs was assessed by percent change in blood pressure at active dose of 30 mg/kg, administered intradermally; format: functional, Canis lupus familiaris, Artery; settings: in the assay text read “intraduodenally” for “intradermally”; procedure, shortened: as §3
[11] = tested on: Canis familiaris; assay: In vivo intraduodenal activity in mongrel dogs was assessed by percent change in heart rate at active dose of 30 mg/kg, administered intradermally; format: functional, Canis lupus familiaris; settings: in the assay text read “intraduodenally” for “intradermally”; procedure, shortened: as §3
[12] = species: Canis familiaris; assay: Concentration that causes 20% increase in functional refractory period (FRP) was determined on isolated canine ventricular muscle fibers; NR = never reached; settings: Canis lupus familiaris; Muscle tissue; procedure, shortened: as §1
[13] = species: Canis familiaris; assay: Maximum observed change in FRP from control was determined in isolated canine ventricular muscle fibers at a concentration of 100 uM; format: functional, Canis lupus familiaris, Muscle tissue; procedure, shortened: as §1

Cc1n(CC(O)c2ccc(NS(C)(=O)=O)cc2)cc[n+]1C.[Cl-] (stereo not given)
Activity [1]: 0.2 µM
Max delta APD95 [2]: 51%
Max delta FRP [3]: 44%
Activity [4]: 0.8 µM
No. effective [5]: 0
Heart rate [6]: -20%
Max delta FRP [7]: 56%
Blood pressure [8]: 3%

C[n+]1ccn(CC(=O)c2ccc(NS(C)(=O)=O)cc2)c1.[Cl-]
Activity [9]: 2.3 µM
Max delta APD95 [2]: 38%
No. effective [5]: 0
Blood pressure [10]: 3%
Heart rate [11]: -19%
Activity [12]: Not recorded
Max delta FRP [13]: 15%
